From ChEMBL document CHEMBL1139470, “Benzophenone-based farnesyltransferase inhibitors with high activity against Trypanosoma cruzi” (J Med Chem, 2005)

What was measured:
[1] = test system: Trypanosoma cruzi; assay: Inhibition of Trypanosoma cruzi Tulahuen in BALB/c mouse blood; format: functional
Method in brief: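 Trypomastigote lysis assay: mouse blood (from infected BALB/c, cardiac puncture) holding 5 × 10^4 bloodstream trypomastigotes per well, compound added from 10 mM DMSO stock diluted in BHI; DMSO controls (final 1/1000). 24 h at 4 °C, then microscopic counting at 400×. Triplicates, experiments repeated 3–4 times; lysis relative to control; LC50 = minimal concentration lysing 50%.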

[2] = Inhibition of Saccharomyces cerevisiae FTase
[3] = Cytotoxicity against HeLa cells after 72 hrs; format: cell-based; details: human
Method in brief: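 HeLa cells grown in RPMI 1640 with 10% heat-inactivated FBS and gentamicin, then harvested in log phase by trypsinization. About 10 000 cells/well were preincubated 48 h before compound addition (10 mM DMSO stock diluted 1:200 in medium). Cells were exposed 72 h at 37 °C, 5% CO2, fixed with glutaraldehyde and stained with methylene blue. Stain was eluted with HCl and OD read at 660 nm to give CC50.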

[4] = test system: Vero; assay: Effect on Vero cell morphology at 100 uM; format: functional, cell-based; details: Chlorocebus sabaeus
Method in brief: (§1)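 Vero cells cultured in RPMI 1640 with 5% heat-inactivated FBS. 10^4 cells/well were incubated with compound at 37 °C, 5% CO2, in triplicate per concentration. DMSO was the diluent at a final 1/1000, and DMSO-only wells served as control. Toxicity was judged by cell morphology and confluent growth.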

[5] = test system: Vero; assay: Cytotoxicity against Vero cells at 100 uM; format: cell-based; details: chlorocebus sabaeus; method in brief: as §1
[6] = test system: Mus musculus; assay: Survival of BALB/c mouse infected with Trypanosoma cruzi trypomastigotes at 7 mg/kg/day relative to control; format: functional
Method in brief: (§2)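 Male BALB/c mice, 60 days old, infected intraperitoneally with 500 bloodstream trypomastigotes (groups of five; untreated infected controls, six). Oral dosing (25 µL) from 30 min post-infection, five times weekly, 39 doses total (21 at 3.2 mg/kg/day). Control mice got physiological solution. Parasitemia checked by tail-blood microscopy twice weekly. Survival recorded to day 115 pi.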

[7] = test system: Mus musculus; assay: Survival of BALB/c mouse infected with Trypanosoma cruzi trypomastigotes at 6.4 mg/kg/day relative to control; format: functional; method in brief: as §2
[8] = test system: Mus musculus; assay: Survival of BALB/c mouse infected with Trypanosoma cruzi trypomastigotes at 3.2 mg/kg/day relative to control; format: functional; method in brief: as §2

SMILES | LC50 [1] | IC50 [2] | CC50 at 72 h [3] | further results
O=C1CCN(C(C(=O)Nc2ccc(NC(=O)/C=C/c3ccc(-c4ccc([N+](=O)[O-])cc4)o3)cc2C(=O)c2ccccc2)c2ccccc2)CC1 (configuration not stated) | 1000 nM | – | – | –
N[C@@H](C(=O)Nc1ccc(NC(=O)/C=C/c2ccc(-c3ccc([N+](=O)[O-])cc3)o2)cc1C(=O)c1ccccc1)c1ccccc1 | > 50000 nM | 8 nM | > 80000 nM | –
NC(Cc1ccc(C(F)(F)F)cc1)C(=O)Nc1ccc(NC(=O)/C=C/c2ccc(-c3ccc([N+](=O)[O-])cc3)o2)cc1C(=O)c1ccccc1 (configuration not stated) | 50000 nM | 95 nM | – | –
CC(C)NC(=O)CN1CCN(C(C(=O)Nc2ccc(NC(=O)/C=C/c3ccc(-c4ccc([N+](=O)[O-])cc4)o3)cc2C(=O)c2ccccc2)c2ccccc2)CC1 (configuration not stated) | > 50000 nM | 340 nM | – | –
N[C@H](C(=O)Nc1ccc(NC(=O)/C=C/c2ccc(-c3ccc([N+](=O)[O-])cc3)o2)cc1C(=O)c1ccccc1)c1ccccc1 | > 50000 nM | 46 nM | > 80000 nM | –
CN1CCN(C(C(=O)Nc2ccc(NC(=O)/C=C/c3ccc(-c4ccc([N+](=O)[O-])cc4)o3)cc2C(=O)c2ccccc2)c2ccc(Cl)cc2)CC1 (configuration not stated) | 10000 nM | 125 nM | 38600 nM | –
N[C@@H](Cc1c[nH]c2ccccc12)C(=O)Nc1ccc(NC(=O)/C=C/c2ccc(-c3ccc([N+](=O)[O-])cc3)o2)cc1C(=O)c1ccccc1 | 10000 nM | 580 nM | – | –
CC(C)C[C@H](N)C(=O)Nc1ccc(NC(=O)/C=C/c2ccc(-c3ccc([N+](=O)[O-])cc3)o2)cc1C(=O)c1ccccc1 | 1000 nM | 360 nM | > 83000 nM | –
CC(C)(C)OC(=O)NC(Cc1ccc(C(F)(F)F)cc1)C(=O)Nc1ccc(NC(=O)/C=C/c2ccc(-c3ccc([N+](=O)[O-])cc3)o2)cc1C(=O)c1ccccc1 (configuration not stated) | > 50000 nM | 285 nM | – | –
O=C(/C=C/c1ccc(-c2ccc([N+](=O)[O-])cc2)o1)Nc1ccc(NC(=O)C(c2ccccc2)N2CCN(Cc3ccccc3)CC2)c(C(=O)c2ccccc2)c1 (configuration not stated) | 50000 nM | 660 nM | – | –
N[C@@H](Cc1ccccc1)C(=O)Nc1ccc(NC(=O)/C=C/c2ccc(-c3ccc([N+](=O)[O-])cc3)o2)cc1C(=O)c1ccccc1 | > 10000 nM | 3 nM | > 79000 nM | –
O=C(/C=C/c1ccc(-c2ccc([N+](=O)[O-])cc2)o1)Nc1ccc(NC(=O)C(c2ccccc2)N2CCOCC2)c(C(=O)c2ccccc2)c1 (configuration not stated) | 50000 nM | 660 nM | > 76000 nM | –
N[C@@H](Cc1ccc(Cl)cc1)C(=O)Nc1ccc(NC(=O)/C=C/c2ccc(-c3ccc([N+](=O)[O-])cc3)o2)cc1C(=O)c1ccccc1 | 1000 nM | 60 nM | > 74500 nM | –
CN1CCN(C(C(=O)Nc2ccc(NC(=O)/C=C/c3ccc(-c4ccc([N+](=O)[O-])cc4)o3)cc2C(=O)c2ccccc2)c2ccccc2)CC1 (configuration not stated) | 10000 nM | 10 nM | 37000 nM | –
O=C(/C=C/c1ccc(-c2ccc([N+](=O)[O-])cc2)o1)Nc1ccc(NC(=O)C(c2ccccc2)N2CCCCC2)c(C(=O)c2ccccc2)c1 (configuration not stated) | 50000 nM | 455 nM | – | –
O=C(/C=C/c1ccc(-c2ccc([N+](=O)[O-])cc2)o1)Nc1ccc(NC(=O)C(c2ccccc2)N2CCN(C3CCCCC3)CC2)c(C(=O)c2ccccc2)c1 (configuration not stated) | 1000 nM | 340 nM | 42000 nM | –
O=C(/C=C/c1ccc(-c2ccc([N+](=O)[O-])cc2)o1)Nc1ccc(NC(=O)C(c2ccccc2)N2CCN(CCO)CC2)c(C(=O)c2ccccc2)c1 (configuration not stated) | 10000 nM | 430 nM | 71000 nM | –

SMILES | LC50 [1] | IC50 [2] | CC50 at 72 h [3] | further results
O=C(/C=C/c1ccc(-c2ccc([N+](=O)[O-])cc2)o1)Nc1ccc(NC(=O)C(c2ccccc2)N2CCN(c3ccccc3)CC2)c(C(=O)c2ccccc2)c1 (configuration not stated) | > 50000 nM | 300 nM | – | –
CCN1CCN(C(C(=O)Nc2ccc(NC(=O)/C=C/c3ccc(-c4ccc([N+](=O)[O-])cc4)o3)cc2C(=O)c2ccccc2)c2ccccc2)CC1 (configuration not stated) | > 50000 nM | > 10000 nM | – | –
N[C@H](Cc1ccc(Cl)cc1)C(=O)Nc1ccc(NC(=O)/C=C/c2ccc(-c3ccc([N+](=O)[O-])cc3)o2)cc1C(=O)c1ccccc1 | > 10000 nM | 70 nM | > 74500 nM | –
CSCC[C@@H](N)C(=O)Nc1ccc(NC(=O)/C=C/c2ccc(-c3ccc([N+](=O)[O-])cc3)o2)cc1C(=O)c1ccccc1 | > 10000 nM | 500 nM | > 81000 nM | –
O=C(/C=C/c1ccc(-c2ccc([N+](=O)[O-])cc2)o1)Nc1ccc(NC(=O)Cc2ccc(C(F)(F)F)cc2)c(C(=O)c2ccccc2)c1 | 50000 nM | 26 nM | > 57000 nM | –
CCc1ccc(-c2ccc(/C=C/C(=O)Nc3ccc(NC(=O)Cc4ccc(C)cc4)c(C(=O)c4ccccc4)c3)o2)cc1 | 50000 nM | 90 nM | – | –
CCCN1CCN(C(C(=O)Nc2ccc(NC(=O)/C=C/c3ccc(-c4ccc([N+](=O)[O-])cc4)o3)cc2C(=O)c2ccccc2)c2ccccc2)CC1 (configuration not stated) | 10 nM | 125 nM | 68000 nM | Activity [4]: Non-toxic; Activity [5]: Non-toxic; survival at 7 mg/kg/day [6]: 60%
CC(C)(C)OC(=O)NC(C(=O)Nc1ccc(NC(=O)/C=C/c2ccc(-c3ccc([N+](=O)[O-])cc3)o2)cc1C(=O)c1ccccc1)c1ccc(C(F)(F)F)cc1 (configuration not stated) | 50000 nM | 8 nM | – | –
CC[C@H](C)[C@H](N)C(=O)Nc1ccc(NC(=O)/C=C/c2ccc(-c3ccc([N+](=O)[O-])cc3)o2)cc1C(=O)c1ccccc1 | 100 nM | 150 nM | > 83000 nM | –
CC(C)C[C@@H](N)C(=O)Nc1ccc(NC(=O)/C=C/c2ccc(-c3ccc([N+](=O)[O-])cc3)o2)cc1C(=O)c1ccccc1 | 100 nM | 500 nM | 47800 nM | –
NC(C(=O)Nc1ccc(NC(=O)/C=C/c2ccc(-c3ccc([N+](=O)[O-])cc3)o2)cc1C(=O)c1ccccc1)c1ccc(C(F)(F)F)cc1 (configuration not stated) | 10000 nM | 17 nM | – | –
Cc1ccc(CC(=O)Nc2ccc(NC(=O)/C=C/c3ccc(-c4ccc(S(C)(=O)=O)cc4)o3)cc2C(=O)c2ccccc2)cc1 | 50000 nM | 30 nM | – | –
Cc1ccc(CC(=O)Nc2ccc(NC(=O)/C=C/c3ccc(-c4ccc([N+](=O)[O-])cc4)o3)cc2C(=O)c2ccccc2)cc1 | > 100000 nM | 35 nM | > 85000 nM | –
CSCC[C@H](N)C(=O)Nc1ccc(NC(=O)/C=C/c2ccc(-c3ccc([N+](=O)[O-])cc3)o2)cc1C(=O)c1ccccc1 | > 10000 nM | 1770 nM | > 81000 nM | –
NC(C(=O)Nc1ccc(NC(=O)/C=C/c2ccc(-c3ccc([N+](=O)[O-])cc3)o2)cc1C(=O)c1ccccc1)c1ccc(F)cc1 (configuration not stated) | 50000 nM | 25 nM | > 78000 nM | –
N[C@H](Cc1ccccc1)C(=O)Nc1ccc(NC(=O)/C=C/c2ccc(-c3ccc([N+](=O)[O-])cc3)o2)cc1C(=O)c1ccccc1 | 1 nM | 116 nM | > 78000 nM | survival at 6.4 mg/kg/day [7]: 80%; Activity [4]: Non-toxic; Activity [5]: Non-toxic; survival at 3.2 mg/kg/day [8]: 0%
